Shown are actives, neighbours in structure and some others; about 1.5% of the full set was active somewhere.
OXTR ag = human OXTR agonists, primary screen, fluorescence, CHO-OTR cells, Fluo-8 calcium; Oxytocin receptor (Homo sapiens), P30559; Fluo-8 calcium fluorescence; normalized: DMSO 0%, oxytocin 100%; activation, % at 3 µM; hit rate 0.32% among 320,000; AID 2435, 2010;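 active = activation above the mean of all tested compounds plus 3 SD, cutoff set per screening run, cut at about 20% in these data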;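 also: peak over basal fluorescence ratio from a 100 s FLIPR kinetic read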
Target sequence (P30559 whole entry, looked up): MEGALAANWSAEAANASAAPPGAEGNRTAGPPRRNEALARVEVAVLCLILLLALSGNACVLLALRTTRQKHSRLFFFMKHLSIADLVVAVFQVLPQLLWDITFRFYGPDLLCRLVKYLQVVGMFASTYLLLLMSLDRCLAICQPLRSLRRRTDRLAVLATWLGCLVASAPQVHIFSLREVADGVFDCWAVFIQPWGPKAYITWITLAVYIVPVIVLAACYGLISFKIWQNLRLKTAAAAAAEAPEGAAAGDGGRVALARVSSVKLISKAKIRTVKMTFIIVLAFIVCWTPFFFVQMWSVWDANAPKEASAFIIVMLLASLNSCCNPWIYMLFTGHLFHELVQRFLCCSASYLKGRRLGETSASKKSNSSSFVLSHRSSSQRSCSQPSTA
M4 PAM = human M4 muscarinic receptor positive allosteric modulators, primary screen, CHO-K1 cells, Fluo-8 calcium fluorescence | activation, % at 3 µM | hit rate 0.4% among 360,000 | Muscarinic acetylcholine receptor M4 (Homo sapiens), P08173 | CHO-K1 hM4/Gqi5, ACh EC20; 0% = ACh EC20, 100% = maximal ACh | AID 624126, 2012;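 active = activation above its plate's cutoff, the mean activation of sample wells plus 3 SD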
V1R ag counter = agonists of human V1a receptor, primary screen, counter-screen for OXTR agonist project, fluorescence, CHO-V1R cells | Vasopressin V1a receptor (Homo sapiens), P37288 | Fluo-8 calcium fluorescence, agonist mode; 0% DMSO, 100% 3 nM vasopressin | activation, % at 3 µM | hit rate 0.25% among 320,000;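 active = activation above the mean activation of all tested compounds plus 3 SD, per screening run, cut at about 20% in these data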;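 also: signal is peak over basal fluorescence ratio across a 100 second FLIPR read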
OXTR potentiate = human OXTR potentiators, primary screen, fluorescence, CHO-OTR cells, Fluo-8 calcium | Oxytocin receptor (Homo sapiens), P30559 | Fluo-8 calcium fluorescence, potentiator mode; 0% = oxytocin EC15, 100% = EC100 | activation, % at 3 µM | hit rate 0.061% among 320,000 | AID 2445, 2010;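 active = activation above that plate's cutoff, the mean activation of tested compounds plus 3 SD, cut at about 6.6% in these data, passing the limit was not always enough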;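 also: 100% uses oxytocin at 75 nM as the full agonist control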
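System: human OTR in CHO cells; Also added: sub-maximal oxytocin, roughly EC15; Timing: compound 6 min at room temperature before oxytocin, 100 s read; Technique: Fluo-8 intracellular calcium fluorescence, ex 470-495, em 515-575 nm; Controls: oxytocin EC15 low and EC100 high; Replication: singlicate.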
CHRM4 agonist = human M4 muscarinic receptor agonists, primary screen, CHO-K1 cells, Fluo-8 calcium fluorescence; Muscarinic acetylcholine receptor M4 (Homo sapiens), P08173; CHO-K1 hM4/Gqi5; vehicle 0%, full acetylcholine response 100%; activation, % at 3 µM; hit rate 0.14% among 360,000; AID 624127, 2012;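 active = activation above the run mean over all test wells plus 3 SD, cut at about 32% in these data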;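 also: peak over basal fluorescence ratio per well then scaled between controls; 0% = DMSO wells and 100% = acetylcholine at EC100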
CHRM4 antagonist = human M4 muscarinic receptor antagonists, primary screen, CHO cells, Fluo-8 calcium fluorescence. hit rate 0.73% among 360,000. inhibition, % at 3 µM. CHO-hM4 cells, ACh EC80. AID 624125, 2012. Muscarinic acetylcholine receptor M4 (Homo sapiens), P08173;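 active = inhibition above its plate's cutoff, the mean inhibition of sample wells plus 3 SD, cut at about 27% in these data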;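 also: 0% = acetylcholine EC80 with DMSO and 100% = DMSO without agonist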
* = called active by the depositor; · = not tested or not shown.

SMILES | OXTR ag | M4 PAM | V1R ag counter | OXTR potentiate | CHRM4 agonist | CHRM4 antagonist
C(#CCN1CCCCC1)COCc1ccccc1 | 0 | -1 | -1 | -14 | 1 | -2
OC(CC#CCN1CCCCCC1)(c1ccccc1)C1CCCC1 (stereo unspecified) | 1 | -17 | 3 | -3 | 7 | 91*
Nc1cc(C(=O)Nc2ccccc2F)ccc1N1CC2CC(C1)c1cccc(=O)n1C2 (stereo unspecified) | · | 6 | · | · | 2 | -13
O=C1NC(=O)C(=Cc2ccc(N3CCN(C(=O)c4ccccc4)CC3)c([N+](=O)[O-])c2)C(=O)N1 | 2 | 54* | 3 | -15 | 41* | 48*
N[C@@H](CCl)C(=O)O | 0 | -16 | 1 | -4 | 1 | 51*
C[N+]1(C)[C@@H]2CC[C@H]1CC(OC(=O)C(c1ccccc1)c1ccccc1)C2 (stereo partly specified) | 0 | -18 | 1 | 1 | 16 | 99*
COc1ccc(OC)c(C(O)C2CCCCN2)c1 (stereo unspecified) | 1 | -5 | 5 | 4 | 0 | -2
CN(C)c1ccc(/C=C/C=C/c2sc3ccccc3[n+]2C)cc1 | 0 | -1 | 0 | -6 | 1 | 13
O=C(OC1CCN(CCCl)CC1)C(c1ccccc1)c1ccccc1 | 1 | -18 | 2 | -7 | 2 | 57*
COC(=O)C(O)(c1ccc(NC(=S)NC(=O)c2ccc(Cl)cc2Cl)cc1)C(F)(F)F (stereo unspecified) | 19 | -19 | 18 | -11 | 16 | 11
COc1ccc(C(=O)C2CCCN(C3CSCCSC3)C2)cc1OC (stereo unspecified) | 0 | -27 | 0 | -13 | 2 | 39*
CCC(c1nnnn1Cc1ccccc1)N1CCC(n2c(=O)[nH]c3ccccc32)CC1 (stereo unspecified) | · | -12 | · | · | 23 | 27*
c1cc2c(cc1-c1ccc3c(c1)OCO3)CNCc1cnnn1-2 | · | 0 | · | · | 3 | -1
O=C(Nc1cccc(Cl)c1)N1C[C@H]2C[C@@H](C1)c1cccc(=O)n1C2 | -1 | -3 | 0 | -2 | 0 | 11
COc1cc(O)cc2c1cc([N+](=O)[O-])c1c(C(=O)O)cc3c(c12)OCO3 | 0 | -3 | 1 | -10 | 1 | -1
Brc1ccc2c(c1)C(OC1CN3CCC1CC3)c1ccccc1CS2 (stereo unspecified) | 17 | -41 | 12 | -6 | 10 | 100*
OC(Cn1c2ccccc2c2ccccc21)C[n+]1cccc2ccccc21 (stereo unspecified) | -2 | -27 | 0 | -2 | 0 | 40*
C[C@H]1OC[C@@H](C[N+](C)(C)C)O1 | 4 | -19 | 1 | -8 | 98* | 73*
CCCC[N+]1(C)[C@@H]2CC(OC(=O)[C@H](CO)c3ccccc3)C[C@H]1[C@@H]1O[C@@H]12 (stereo partly specified) | 0 | -19 | 0 | -1 | 0 | 92*
O=C(c1ccc2c(c1)OCO2)C1CCCN(CC2CCCCC2)C1 (stereo unspecified) | 0 | -24 | 1 | -3 | 0 | 41*
COc1ccc(C(=O)C2CCCN(Cc3cnc(C)s3)C2)cc1OC (stereo unspecified) | 1 | -11 | 2 | -4 | 1 | 5
C#CCOC(=O)C1=CCCN(C)C1 | 0 | -19 | 0 | -6 | 70* | 74*
C[C@H]1CC[C@@H]2N(C1)C[C@H]1[C@@H]3C[C@H]4[C@@H](CC(=O)[C@H]5C[C@@H](O)CC[C@@]54C)[C@@H]3CC[C@H]1[C@]2(C)O | 0 | -18 | 1 | -5 | 1 | 85*
CC1CC(OC(=O)c2ccccc2)CC(C)N1C (stereo unspecified) | 1 | -17 | 1 | 5 | 0 | 30*
c1ccc2c(c1)[IH]c1ccccc1-2 | · | -6 | · | · | 4 | 3
SMILES | OXTR ag | M4 PAM | V1R ag counter | OXTR potentiate | CHRM4 agonist | CHRM4 antagonist
CCOc1cccc(CNCCc2c(C)[nH]c3ccc(OC(F)(F)F)cc23)c1O | 39* | -12 | 29* | -10 | 43* | 29*
C[C@]12CCC3C(C(=O)C[C@H]4C[C@@H](O)CC[C@]34C)C1CCC2=O (stereo partly specified) | 0 | 6 | 0 | 1 | 2 | -5
CC(=O)Nc1ccc(OC(=O)N2CCCCC2)cc1 | 1 | 8 | 0 | 0 | 0 | -1
COc1ccc(CNCCc2ccc3c(c2)OCO3)cc1Br | 3 | -2 | 5 | -7 | 6 | 8
C[C@@H]1O[C@@H](O[C@H]2C[C@@H](O)[C@]3(CO)[C@H]4[C@H](O)C[C@]5(C)[C@@H](C6COC(=O)C6)CC[C@]5(O)[C@@H]4CC[C@]3(O)C2)[C@H](O)[C@H](O)[C@H]1O (stereo partly specified) | 0 | -15 | 1 | -5 | 1 | 34*
CCCCn1nnnc1C(C1CC1)N1CCC2(CC1)C(=O)NCN2c1ccccc1 (stereo unspecified) | · | -7 | · | · | 6 | -6
Cc1cc(N=Nc2ccccc2C)ccc1N | 0 | · | -1 | -3 | · | ·
COC(=O)C1=C(c2c(C)noc2C)C[C@@H]2CC[C@H]1N2C(=O)NCCNC(C)=O | 0 | 7 | 0 | -7 | 1 | -20
CCCCCn1c(=O)c(C(=O)Nc2ncccc2C)c(O)c2ccccc21 | 54* | 6 | 39* | -26 | 1 | -18
COc1ccc(OC)c([C@@H](O)[C@H](C)NC(C)(C)C)c1 | 0 | -15 | 0 | 1 | 0 | 51*
O=C1C=CC(=O)C2C1C1(Cl)C(Cl)=C(Cl)C2(Cl)C1(Cl)Cl (stereo unspecified) | · | 6 | · | · | 3 | -4
CN1C2CCC1CC(OC(=O)c1cccc(O)c1)C2 (stereo unspecified) | · | -10 | · | · | 0 | 7
O=C(c1ccc(F)cc1)N1CCC2(CC1)OCCO2 | 1 | 0 | 0 | 5 | 0 | -2
CCOC(=O)C(O)(c1ccc(NC(=S)NC(=O)c2ccc(Cl)cc2Cl)cc1)C(F)(F)F (stereo unspecified) | 51* | -12 | 34* | -15 | 25 | 13
O=C1NC(=O)N(c2ccccc2F)C(=O)/C1=C/c1ccc(Sc2nc3ccccc3[nH]2)o1 | 39* | -28 | 28* | -12 | 41* | 21
CCOC(=O)C(O)(c1ccc(NC(=S)NC(=O)c2ccc(Cl)cc2Cl)c(C)c1)C(F)(F)F (stereo unspecified) | 32* | -28 | 34* | -13 | 40* | 31*
